KLK5 inh: inhibitors of human kallikrein 5. hit rate 0.59% among 210,000. recombinant hK5, fluorogenic AMC substrate cleavage. inhibition, % at 5 µM;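 active = inhibition of 40% or more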;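 also: 0% = enzyme controls without compound and 100% = no-enzyme blanks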
PERK inhibitor: human PERK inhibition, primary cell-based screen; Q9NZJ5; hit rate 0.17% among 220,000; CHO PERK-DD fusion, SEAP luminescence translation reporter; inhibition, % at 5.6 µM;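 active = inhibition above the mean inhibition of all tested compounds plus 3 SD, set separately per screening campaign, cut at about 2.9% in these data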;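 also: PERK kinase domain activated by AP20187 dimerizer at 100 nM; 0% = DMSO with dimerizer and 100% = rapamycin at 8.4 µM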
Furin inh: blocks human furin protease activity; P09958; inhibition, % at 20 µM or 30 µM; hit rate 0.061% among 220,000; purified furin, fluorogenic substrate cleavage; in the data active = inhibition above about 25%
FXIa inh 1536: blocks human coagulation factor XIa protease activity; purified FXIa, Boc-Glu-Ala-Arg-AMC fluorogenic substrate; hit rate 0.14% among 220,000; AID 798; P03951; inhibition, % at 5 µM;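 active = inhibition of at least 40%; inactive = inhibition below 40%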;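 also: fluorescence of freed AMC excited at 355 nm; 0% = enzyme without compound and 100% = no enzyme blank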
Thrombin inh: blocks human thrombin protease activity. AID 1046. alpha-thrombin, Boc-VPR-AMC fluorogenic substrate cleavage. inhibition, % at 5 µM. hit rate 0.26% among 220,000;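 active = inhibition at or above 40%; inactive = inhibition below 40%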;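 also: 0% = enzyme with no compound and 100% = wells without enzyme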
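signal = AMC fluorescence, 355/460 nm | material = human alpha-thrombin enzyme | control set = enzyme without compound as high, wells lacking enzyme as low | times = reaction at room temperature | read-out basis = percent inhibition scaled between no-compound controls and no-enzyme blanks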
FXIIa inh 1536: blocks human coagulation factor XIIa protease activity; P00748; purified FXIIa, Boc-QGR-AMC fluorogenic substrate, 2 h; inhibition, % at 5 µM; hit rate 0.3% among 220,000; AID 800; in the data active = inhibition above about 40%;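 also: 0% = enzyme with no compound and 100% = blank without enzyme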
Target sequence (P00748 20-372 limits assumed): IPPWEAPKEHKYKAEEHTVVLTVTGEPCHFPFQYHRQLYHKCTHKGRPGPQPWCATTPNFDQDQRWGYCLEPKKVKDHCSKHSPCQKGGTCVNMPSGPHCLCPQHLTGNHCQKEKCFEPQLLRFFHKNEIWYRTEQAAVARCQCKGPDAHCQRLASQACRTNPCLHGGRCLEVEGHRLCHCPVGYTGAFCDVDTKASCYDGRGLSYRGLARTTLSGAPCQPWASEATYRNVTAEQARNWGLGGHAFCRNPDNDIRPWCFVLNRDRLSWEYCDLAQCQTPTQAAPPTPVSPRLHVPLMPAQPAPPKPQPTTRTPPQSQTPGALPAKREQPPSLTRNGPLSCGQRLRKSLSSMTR
Target sequence (P00748 373-615 limits assumed): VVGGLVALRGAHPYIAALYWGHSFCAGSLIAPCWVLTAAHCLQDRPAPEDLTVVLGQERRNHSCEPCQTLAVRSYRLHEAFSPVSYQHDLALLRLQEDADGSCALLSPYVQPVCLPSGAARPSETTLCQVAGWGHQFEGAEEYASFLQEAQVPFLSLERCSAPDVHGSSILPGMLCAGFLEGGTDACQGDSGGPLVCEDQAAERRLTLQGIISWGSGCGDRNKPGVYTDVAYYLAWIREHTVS
The depositor's hits bear a star. An excerpt weighted towards active compounds, which were near 1.2% of everything screened.

Screening O=C(NN1C(=O)C2C3C=CC([C@@H]2C1=O)C31CC1)c1ccccc1 (stereo not given in full) returned KLK5 inh -2, PERK inhibitor 1, Furin inh -15, FXIa inh 1536 -1, Thrombin inh -2 and FXIIa inh 1536 7.
O=C1N/C(=N/O)S/C1=C/c1cccc([N+](=O)[O-])c1 was read as KLK5 inh 25, PERK inhibitor 0, Furin inh -5, FXIa inh 1536 36, Thrombin inh 9 and FXIIa inh 1536 29.
O=C(Nc1ccc(Cl)cc1)Nc1ccccc1C(=O)NCc1ccco1 was read as KLK5 inh 51*, PERK inhibitor -1, Furin inh -11, FXIa inh 1536 104*, Thrombin inh 5 and FXIIa inh 1536 31.
`Cc1ccc(NC(=O)Cc2ncc(C(F)(F)F)cc2Cl)cc1Cl` gave KLK5 inh 57*, PERK inhibitor 0, Furin inh -12, FXIa inh 1536 -2, Thrombin inh 1 and FXIIa inh 1536 8.
O=C(NC(=S)Nc1ccccc1O)c1ccc(Cl)cc1Cl was read as KLK5 inh -2, PERK inhibitor 0, Furin inh -22, FXIa inh 1536 2 and FXIIa inh 1536 5.
Cc1cc2c(NC(=O)Nc3ccc(C(C)(C)C)cc3)cccc2nn1 was read as KLK5 inh 5, PERK inhibitor 0, Furin inh -29, FXIa inh 1536 6, Thrombin inh -4 and FXIIa inh 1536 2.
Cn1c(SCC(=O)c2ccc3c(c2)NC(=O)CO3)nc2ccccc21 was read as KLK5 inh 38, PERK inhibitor 0, Furin inh -4, FXIa inh 1536 25, Thrombin inh 53* and FXIIa inh 1536 22.
O=C(O)CCC(=O)N1CCN(c2ncccn2)CC1 was read as KLK5 inh -4, PERK inhibitor 1, Furin inh -22, FXIa inh 1536 6, Thrombin inh -4 and FXIIa inh 1536 3.
For Cc1sc(NC(=O)c2ccco2)c(CN2CCN(c3ccc(F)cc3)CC2)c1C the results were KLK5 inh -16, PERK inhibitor -1, Furin inh -21, FXIa inh 1536 30, Thrombin inh 2 and FXIIa inh 1536 57*.
`O=C(Cn1cnc([N+](=O)[O-])n1)N/N=C/c1cc(Cl)ccc1O` gave KLK5 inh -1, PERK inhibitor 1, Furin inh -11, FXIa inh 1536 0, Thrombin inh 4 and FXIIa inh 1536 7.
Screening Cc1ccc2c(CN3CCN(Cc4ccc5c(c4)OCO5)CC3)cc(=O)oc2c1C returned KLK5 inh -5, PERK inhibitor 0, Furin inh -29, FXIa inh 1536 46*, Thrombin inh 1 and FXIIa inh 1536 37.
Screening Cc1ccc(C)c(C(=O)CCC(=O)O)c1 returned KLK5 inh -5, PERK inhibitor 0, Furin inh -12, FXIa inh 1536 -4, Thrombin inh -10 and FXIIa inh 1536 -4.
COc1ccc(-c2[nH]nc3c2C(c2ccsc2)C(C#N)=C(N)O3)cc1 (stereo not given) was read as KLK5 inh 81*, PERK inhibitor 0, Furin inh -13, FXIa inh 1536 -3, Thrombin inh 4 and FXIIa inh 1536 -1.
`CCN(CC)CCNC(=O)c1ccc(NC(=O)c2cccc(S(=O)(=O)Nc3ccc(C)cc3)c2)cc1` gave KLK5 inh 20, PERK inhibitor 0, Furin inh -21, FXIa inh 1536 101*, Thrombin inh 15 and FXIIa inh 1536 22.
`CCC(=O)Nc1cccc(-c2nc3ccccc3c(=O)o2)c1` gave KLK5 inh 47*, PERK inhibitor 0, Furin inh -1, FXIa inh 1536 13, Thrombin inh 6 and FXIIa inh 1536 18.
Brc1ccc(C2NCCS2)cc1 (stereo not given) was read as KLK5 inh 0, PERK inhibitor 1, Furin inh -20, FXIa inh 1536 -4, Thrombin inh -7 and FXIIa inh 1536 5.
For Cc1cc(NS(=O)(=O)c2ccc(NC(=O)CSc3nnc(-c4ccco4)n3C)cc2)nc(C)n1 the results were KLK5 inh -4, PERK inhibitor 0, Furin inh -16, FXIa inh 1536 -2, Thrombin inh -3 and FXIIa inh 1536 5.
`Cc1cccc(Sc2nc(-c3ccccc3)ncc2C(=O)O)c1` gave KLK5 inh -3, PERK inhibitor -1, Furin inh -9, FXIa inh 1536 -3, Thrombin inh -2 and FXIIa inh 1536 7.
For COC(=O)Cc1cc(OC)c(OC)cc1S(=O)(=O)N(C)C the results were KLK5 inh -7, PERK inhibitor 0, Furin inh -18, FXIa inh 1536 -3, Thrombin inh 1 and FXIIa inh 1536 9.
Cc1ccc(OC(C)C(=O)N=Nc2c(O)[nH]c3ccc([N+](=O)[O-])cc23)cc1 (stereo not given) was read as PERK inhibitor 2, Furin inh -2, FXIa inh 1536 -1, Thrombin inh -2 and FXIIa inh 1536 5.
Cc1ccc(NC(=O)CN(C)C(=O)CCC(=O)c2cccs2)cc1 was read as KLK5 inh 14, PERK inhibitor 0, Furin inh -14, FXIa inh 1536 7, Thrombin inh 47* and FXIIa inh 1536 -3.
`CCOC(=O)N1CCN(S(=O)(=O)c2ccc(Br)s2)CC1` gave KLK5 inh 7, PERK inhibitor -2, Furin inh -15, FXIa inh 1536 6, Thrombin inh 3 and FXIIa inh 1536 16.
Screening CCOC(=O)Cn1cncc1-c1ccc([N+](=O)[O-])cc1 returned KLK5 inh -9, PERK inhibitor 2, Furin inh -5, FXIa inh 1536 14, Thrombin inh -1 and FXIIa inh 1536 14.
Screening O=C(CSc1nc2ccccc2s1)N1CCOCC1 returned KLK5 inh -11, PERK inhibitor 1, Furin inh -21, FXIa inh 1536 4, Thrombin inh -4 and FXIIa inh 1536 21.
For Nn1c(Cc2cccc3ccccc23)nnc1SCCOc1ccc(F)cc1 the results were KLK5 inh 27, PERK inhibitor -1, Furin inh -5, FXIa inh 1536 21, Thrombin inh 28 and FXIIa inh 1536 41*.
Screening Cc1ccc(Cl)cc1N1CCN(C(=O)CN2C(=O)c3cccc4cccc2c34)CC1 returned KLK5 inh 62*, PERK inhibitor 0, Furin inh -8, FXIa inh 1536 4, Thrombin inh 24 and FXIIa inh 1536 7.
`O=S(=O)(N1CCCCC1)N1CCN(c2ccccc2F)CC1` gave KLK5 inh 6, PERK inhibitor -1, Furin inh -22, FXIa inh 1536 15, Thrombin inh 1 and FXIIa inh 1536 48*.
Screening Cc1cc(NS(=O)(=O)c2ccc(NC(=O)CSc3nnc(-c4ccco4)n3N)cc2)nc(C)n1 returned KLK5 inh 29, PERK inhibitor 0, Furin inh -11, FXIa inh 1536 -8, Thrombin inh 62* and FXIIa inh 1536 -8.

Bioassay records deposited in PubChem BioAssay by several laboratories.
